Screening results: PubChem BioAssay, several laboratories
This is a sample that favours compounds with a hit; in the whole collection about 2.2% have one here.
C8 TRAIL sens: caspase-8 TRAIL sensitization | NB7+C8 cells + TRAIL, ATPlite viability luminescence | inhibition (viability loss, TRAIL sensitization), % at 10 µM | hit rate 1% among 360,000;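 active = compounds causing at least 50% loss of cell viability in the single-dose screen, relative to plate controls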
PPC-1+TRAIL kill: kills PPC-1 cancer cells in the presence of TRAIL | PPC-1 cells + TRAIL, ATPLite viability luminescence | cell killing (% activity), % at 4 µM or 5 µM | hit rate 0.41% among 220,000;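 active = cell killing above 50% in the first pass at 4 µM, then a duplicate retest at 5 µM averaging 50% or more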;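 note: plate controls were cells with TRAIL plus DMSO for no effect and medium-only wells lacking cells for full effect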
FLuc act counter: firefly luciferase counter-screen for stimulation assays. AID 1027. 200,000 tested, under 10 active. activation factor at 10 µM. ATPlite luciferase biochemical, luminescence, 10 min; 0 = ATP-free wells, 1 = DMSO control;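 active = luciferase activation factor, scaled between plate controls, of at least 2 with compound at 10 µM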
Target sequence (P08659 whole entry, looked up): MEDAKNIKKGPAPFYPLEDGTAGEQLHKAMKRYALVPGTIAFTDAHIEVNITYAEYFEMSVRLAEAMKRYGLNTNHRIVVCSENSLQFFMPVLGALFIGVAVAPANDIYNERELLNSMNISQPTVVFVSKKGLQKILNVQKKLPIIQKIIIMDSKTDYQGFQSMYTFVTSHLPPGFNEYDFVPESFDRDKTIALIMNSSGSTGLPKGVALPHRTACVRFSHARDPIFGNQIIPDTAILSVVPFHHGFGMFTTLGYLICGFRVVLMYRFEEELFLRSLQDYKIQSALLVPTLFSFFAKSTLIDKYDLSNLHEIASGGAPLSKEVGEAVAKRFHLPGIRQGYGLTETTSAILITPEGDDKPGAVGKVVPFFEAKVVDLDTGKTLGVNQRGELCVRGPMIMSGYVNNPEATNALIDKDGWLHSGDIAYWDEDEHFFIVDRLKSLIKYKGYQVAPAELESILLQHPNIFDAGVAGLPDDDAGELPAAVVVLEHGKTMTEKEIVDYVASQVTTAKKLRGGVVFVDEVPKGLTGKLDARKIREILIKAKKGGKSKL
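System: Luciferase/luciferin detection reagent, cell-free biochemical luciferase assay | Medium: PBS buffer for ATP | Dosing: Test compounds dosed from 2 mM stocks in 100% DMSO | Timing: 10 min at ambient temperature | Signal: Luminescence measurement of luciferase light output | Evaluation: Luciferase activation, seen as luminescence increase over controls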
STAT3 inh: reduces IL-6 driven STAT3 reporter signal | hit rate 0.89% among 190,000 | inhibition, % at 5.5 µM | U3A cells, IL-6 STAT3-luciferase reporter, luminescence; host cell line lacks STAT1;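 active = inhibition above the mean inhibition across all screened compounds plus 3 SD, cut at about 44% in these data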;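 note: 0% = DMSO only wells and 100% = 100 µM nifuroxazide control wells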
HSP90 refold inh: blocks HSP90-mediated luciferase refolding in reticulocyte lysate; inhibition, % at 5.6 µM; hit rate 0.91% among 290,000; Rabbit reticulocyte lysate, luciferase refolding luminescence, 3 h;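 active = inhibition above the screen-wide mean plus 3 SD, computed separately per campaign, cut at about 16% in these data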;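 note: 0% = DMSO wells and 100% = 60 µM geldanamycin wells; inhibitors lower the luminescence because luciferase stays unfolded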
FLuc inh counter: Photinus pyralis luciferase inhibition counter-screen | P08659 | ATPLite firefly luciferase biochemical luminescence, 10 min | inhibition, % at 10 µM | hit rate 1.5% among 200,000 | AID 1006;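 active = inhibition above about 50% when tested at 10 µM, limit read from the data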
PPC-1 tox: PPC-1 cell cytotoxicity | cytotoxicity, % at 5 µM | PPC-1 viability, ATPlite luminescence, overnight | shares compounds with PPC-1+TRAIL kill | AID 1447 | hit rate 50% among 1,200;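 active = reconfirmed compounds whose average cytotoxicity reaches 50% or more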;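 note: 0% = DMSO-treated cells and 100% = wells holding medium but no cells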
* marks the source's active call; other numbers are inactive results.

`CN1N=C(C(=O)N2CCCC(N3CCN(c4ccc(F)cc4)CC3)C2)CCC1=O` (stereo unspecified) gave C8 TRAIL sens 4.6 and HSP90 refold inh 0.4.
`Cc1cc(NC(=O)CSc2nc(C)c(C)c(=O)[nH]2)no1` gave C8 TRAIL sens -8.5.
Screening O=C(COc1cc(F)ccc1[N+](=O)[O-])Nc1ccc2c(c1)OCO2 returned C8 TRAIL sens 10.4.
CSc1ccc(Cl)c(C(=O)NCCCn2ccnc2)c1 was read as C8 TRAIL sens 4.5 and HSP90 refold inh -1.3.
For O[C@@H]1C[C@H](c2ccc(Cl)cc2)N(Cc2cccs2)C[C@H]1n1cc(-c2ccc(F)cc2)nn1 the results were C8 TRAIL sens 12.4.
Screening Cc1cc2nc(-c3ccc(SCC(=O)N4CCN(C(=O)c5ccco5)CC4)nc3)[nH]c2cc1C returned C8 TRAIL sens 73.7*, PPC-1+TRAIL kill 65.0*, FLuc act counter 0.2, STAT3 inh 13.5, HSP90 refold inh -2.6, FLuc inh counter 81.1* and PPC-1 tox 63.2*.
`CCN(CC)CCCNc1nc2cc(OC)c(OC)cc2c2nc(-c3ccccc3)nn12` gave C8 TRAIL sens 10.7, PPC-1+TRAIL kill 26.1, FLuc act counter 1, STAT3 inh 0.1, HSP90 refold inh 4.9, FLuc inh counter -4.0 and PPC-1 tox 22.0.
Nc1nc(Nc2ccc(Cl)cc2)nc2ccccc12 was read as C8 TRAIL sens 76.0*, PPC-1+TRAIL kill 78.8*, FLuc act counter 0.1, STAT3 inh 62.5*, HSP90 refold inh 16.1*, FLuc inh counter 93.3* and PPC-1 tox 79.9*.
`COc1cc(NC(=O)c2cccs2)ccc1NC(=O)Cc1ccccc1` gave C8 TRAIL sens 2.7 and HSP90 refold inh -3.3.
`CN(C)c1ccc(NC(=O)c2sc(SCC(=O)Nc3ccc(Br)cc3)nc2N)cc1` gave C8 TRAIL sens -0.4, PPC-1+TRAIL kill 15.3, FLuc act counter 1, STAT3 inh 10.4, HSP90 refold inh 3.6 and FLuc inh counter -3.5.
For COc1cccc2nc3cc(C)c(C)cc3nc12 the results were C8 TRAIL sens 68.2*, PPC-1+TRAIL kill 70.5*, HSP90 refold inh 14.3 and PPC-1 tox 68.0*.
CC1CCN(S(=O)(=O)c2cccc(C(=O)N3CCN(c4ccc(F)cc4)CC3)c2)CC1 was read as C8 TRAIL sens 20.6 and HSP90 refold inh 5.4.
CCOC(=O)C1(C)/C(=N/Nc2ccccc2)C(=O)C(=O)N1c1ccccc1 (stereo unspecified) was read as C8 TRAIL sens 1.7, PPC-1+TRAIL kill -8.9, FLuc act counter 1.1, STAT3 inh 2.0, HSP90 refold inh 1.4, FLuc inh counter -5.9 and PPC-1 tox -0.6.
COc1ccc(CSc2nc3ccccc3[nH]2)cc1 was read as C8 TRAIL sens 68.5*, PPC-1+TRAIL kill 57.7*, FLuc act counter 0.2, STAT3 inh 36.6, HSP90 refold inh 9.8, FLuc inh counter 81.7* and PPC-1 tox 55.2*.
Screening O=C(OCc1c(-c2ccccc2)ncc2ccccc12)c1cccc(Br)c1 returned C8 TRAIL sens 3.5.
For O=C(O)CC1=C(O)C(=O)N(c2ccccc2)C1c1ccc(Br)cc1 (stereo unspecified) the results were C8 TRAIL sens 12.1, PPC-1+TRAIL kill 1.8, FLuc act counter 1, STAT3 inh 6.6, HSP90 refold inh 3.6 and FLuc inh counter -2.0.
For N#C/C(=C\c1cccs1)C(=O)NCc1ccccc1 the results were C8 TRAIL sens -1.7, PPC-1+TRAIL kill 2.5, FLuc act counter 1, STAT3 inh -0.1, HSP90 refold inh -1.6 and FLuc inh counter 4.8.
`CC1=C(C(=O)N(C)C)CC(CC(=O)NCCCCc2ccccc2)C(=O)N1CCCN1CCCC1=O` (stereo unspecified) gave C8 TRAIL sens 2.2.
For Cc1cc2nc(-c3ccc(SCC(=O)N4CCOCC4)nc3)[nH]c2cc1C the results were C8 TRAIL sens 68.1*, PPC-1+TRAIL kill 58.0*, FLuc act counter 0.3, STAT3 inh 6.4, HSP90 refold inh 1.4, FLuc inh counter 73.4* and PPC-1 tox 57.5*.
Screening CCN(CC)C(=O)C1=C(C)N(Cc2ccccc2)C(=O)C(CC(=O)NCc2cccc3ccccc23)C1 (stereo unspecified) returned C8 TRAIL sens -4.2.
COC(=O)Cc1ccc(NC(=S)N2CCCC(C)C2)cc1 (stereo unspecified) was read as C8 TRAIL sens -5.4, PPC-1+TRAIL kill 67.8*, FLuc act counter 0.1, STAT3 inh 3.2, HSP90 refold inh 0.4, FLuc inh counter 89.3* and PPC-1 tox 69.5*.
Screening N=c1c2c(ncn1CCCO)Oc1c(ccc3ccccc13)C2c1ccccc1 (stereo unspecified) returned C8 TRAIL sens 15.7, PPC-1+TRAIL kill 7.0 and HSP90 refold inh 1.9.
Screening C/C(=N\NC(=O)c1ccccc1NC(=O)c1ccc(Cl)cc1)c1ccncc1 returned C8 TRAIL sens 93.7*, PPC-1+TRAIL kill 96.7*, FLuc act counter 0, STAT3 inh 105.8*, HSP90 refold inh 51.6*, FLuc inh counter 97.9* and PPC-1 tox 96.7*.
`Cc1nc(-c2coc3cc(OCC(=O)O)ccc3c2=O)cs1` gave C8 TRAIL sens 50.1*, PPC-1+TRAIL kill 45.1, FLuc act counter 0.2, STAT3 inh 38.2, HSP90 refold inh 7.7, FLuc inh counter 77.6* and PPC-1 tox 46.3.
Screening CC1CCCN(c2ncnc3c2cnn3-c2ccccc2)C1 (stereo unspecified) returned C8 TRAIL sens 86.0*, PPC-1+TRAIL kill 77.5* and PPC-1 tox 78.4*.
For COc1ccc(/C(C)=N/NC(=O)CNC(=O)/C=C\c2ccccc2)c(OC)c1 the results were C8 TRAIL sens 10.9 and HSP90 refold inh -1.2.
For O=C(COC(=O)COc1ccc(Cl)cc1Br)NC1CC1 the results were C8 TRAIL sens -11.7.
O=C(/C=C/c1ccco1)NC1=NCCS1 was read as C8 TRAIL sens 0.0, PPC-1+TRAIL kill 20.4, FLuc act counter 0.7, STAT3 inh -7.4, HSP90 refold inh 3.3 and FLuc inh counter 34.5.
